Here are results for 14 molecules from ChEMBL document CHEMBL5126610, “Beyond Retigabine: Design, Synthesis, and Pharmacological Characterization of a Potent and Chemically Stable Neuronal Kv7 Channel Activator with Anticonvulsant Activity” (J Med Chem, 2022).

Data set [1] addresses T1, Voltage-gated potassium channel, KQT; KCNQ2(Kv7.2)/KCNQ3(Kv7.3) (Homo sapiens) (UniProt O43526+O43525). Kind of data set: Activation of Kv7.2/Kv7.3 channel (unknown origin) expressed in CHO cells assessed as slope of fluorescent signal at 10 uM by FluxOR fluorescent dye based assay. Format: cell-based. The settings on record: filed as activator. An outline of the steps:
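CHO clone stably expressing Kv7.2/Kv7.3 (PiggyBac, puromycin 4 µg/mL), seeded 1.6 × 10^4 cells/well on poly-D-lysine, assayed 24 h later. FluxOR II thallium flux, wash method, ex 485/em 520 nm. Tl+ stimulus buffer added after 5 s, read every 1 s for 50 s. Initial slope taken from 5–15 s. Vehicle 0.1% DMSO, 10 µM retigabine reference; only runs with Z' > 0.5 kept; ≥3 experiments.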

Data set [2] deals with Mus musculus. Briefly: Anticonvulsant activity in PTZ induced C57BL/6 mouse acute seizure model assessed as seizure score at 3 mg/kg, ip pretreated for 30 mins followed by PTZ injection and measured upto 30 mins by Liittjohann's scale analysis. Format: functional. The settings on record: time 60 min, 1 h. An outline of the steps: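 Male C57Bl/6 mice given drug i.p. in saline with 2% Tween-20 and 2% PEG-400 (0.01 mL/g), 30 min before PTZ 100 mg/kg s.c. Observed in Plexiglass boxes for 30 min. Maximal severity scored on the revised Lüttjohann 9-point scale (0–8), latency to maximal seizure recorded. One-way ANOVA with Tukey.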

A short description of data set [3]: Photo stability of compound in saline at 10 uM irradiated with UV for 3 hrs by HPLC analysis. Format: physicochemical. The settings on record: buffer. The procedure, abridged:
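Compounds in DMSO diluted into buffered aqueous solution pH 7.4 to a final 10 µM. Irradiated in 1 cm quartz cells by a 150 W UV lamp at 20 cm for 3 h; dark controls held at 37 °C. Aliquots analysed by UHPLC on C18 with TFA water/ACN gradient: 220 nm for loss of parent, 550 nm for phenazine/phenazinium dimers.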

Data set [4] has as its system Mus musculus. Kind of data set: Anticonvulsant activity in PTZ induced C57BL/6 mouse acute seizure model assessed as seizure score at 0.3 mg/kg, ip pretreated for 30 mins followed by PTZ injection and measured upto 30 mins by Liittjohann's scale analysis. In kind it is functional. The note with it: time 60 min, 1 h. An outline of the steps: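 Male C57Bl/6 mice, drug in saline with 2% Tween-20 and 2% PEG-400, given i.p. at 0.01 mL/g 30 min before PTZ (100 mg/kg s.c. in saline). Animals watched in clear boxes for 30 min. Maximal severity was scored on the revised Lüttjohann 9-point scale (0 whisker trembling to 8 wild jumping). Group mean reported.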

The nature of data set [5]: Toxicity in PTZ induced C57BL/6 mouse acute seizure model assessed as in mortality at 0.3 mg/kg, ip. Format: organism-based. The note with it: in vivo. The procedure, abridged: (§1)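 Male C57Bl/6 mice were pretreated i.p. with drug in saline containing 2% Tween-20 and 2% PEG-400, 30 min before PTZ (100 mg/kg s.c.). Vehicle controls received the vehicle alone. Survival was recorded as animals alive at the end of the 60 min observation period after PTZ and expressed as percent (surviving/total) per group.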

Data set [6] has as its target T1, Voltage-gated potassium channel, KQT; KCNQ2(Kv7.2)/KCNQ3(Kv7.3) (Homo sapiens). Briefly: Activation of Kv7.2/Kv7.3 channel (unknown origin) expressed in CHO cells at -80 mV measured after 24 hrs by whole cell patch clamp based electrophysiological method. The settings on record: filed as activator. (In general: In patch-clamp work, channel activity is measured electrically.)

For data set [7] the target is unchanged. Kind of data set: Activation of Kv7.2/Kv7.3 channel (unknown origin) expressed in CHO cells assessed as half activation potential measured after 24 hrs by whole cell patch clamp based electrophysiological method. The note with it: filed as activator.
The nature of data set [8]: Toxicity in PTZ induced C57BL/6 mouse acute seizure model assessed as mortality at 1 mg/kg, ip. In kind it is organism-based. The note with it: in vivo. An outline of the steps:
as §1

For data set [9], the target named is T1, Voltage-gated potassium channel, KQT; KCNQ2(Kv7.2)/KCNQ3(Kv7.3) (Homo sapiens). Kind of data set: Activation of Kv7.2/Kv7.3 channel (unknown origin) expressed in CHO cells assessed as leftward shift change in half activation potential at 1 uM measured after 24 hrs by whole cell patch clamp based electrophysiological method. The settings on record: filed as activator.

Calls of active or inactive are those of the source. The rule behind the calls is not given here.

As for `CCCCCCC(=O)Nc1ccc(CCc2ccc(C(F)(F)F)cc2)cc1N`, in [1], the Activity was 0.0087. Turning to `O=C1c2ccccc2C(Cc2ccncc2)(Cc2ccncc2)c2ccccc21`, the Activity with Mus musculus [2] came out at 7.3. With `CC(C)(C)CC(=O)Nc1ccc(NCc2ccc(C(F)(F)F)cc2)cc1N1CCCC1`, the Stability result in [3] is “Unstable”.

Regarding `CC(C)(C)CC(=O)Nc1ccc(NCc2ccc(C(F)(F)F)cc2)c(F)c1N`, the figures for the Activity (in the data set with Mus musculus [4]; in data set [5]; in data set [8]) were 6, 87% and 100%, respectively. In data set [6], the outcome was Active. Further, in [7], the V1/2 is -30.2 mV. Regarding `CC(C)(C)CC(=O)Nc1ccc(NCc2ccc(C(F)(F)F)cc2)cc1N`, in [3], the Stability result is “Stable”. In the case of `CCOC(=O)Nc1ccc(NCc2ccc(F)cc2)cc1N`, the outcome in data set [6] was Active. With `CCOC(=O)Nc1ccc(NCc2ccc(C(F)(F)F)cc2)c(F)c1N`, in data set [6], the result was Active. The delta(V1/2) in [9] stood at 40 mV.

Take `CCCCCCC(=O)Nc1ccc(NCc2ccccc2F)cc1N`: the Stability result in data set [3] is on record as “Stable”. Still for that read-out and setting: the entry for `CC(C)(C)CC(=O)Nc1ccc(NCc2c(F)cccc2F)cc1N` is “Stable”; for `CCCCCCC(=O)Nc1ccc(NCc2ccc(C(F)(F)F)cc2)cc1N` it is “Stable”.

Take `CCCCCCCC(=O)Nc1ccc(NCc2ccc(C(F)(F)F)cc2)cc1N`: the Stability result in data set [3] is given as “Stable”. Still for that read-out and setting: as for `CC(C)(C)CC(=O)Nc1ccc(NCc2ccc(C(F)(F)F)cc2)cc1N1CCCCC1`, the entry is “Unstable”. Turning to `Nc1cc(NCc2ccc(C(F)(F)F)cc2)ccc1NC(=O)CCC1CCCCC1`, the Stability result in data set [3] was “Stable”.

As for `CCCCCCC(=O)Nc1ccc(NCc2ccccc2)cc1N`, the Stability result in data set [3] is on record as “Stable”.
